{"data": "Measured values of several laboratories", "TACR1": "Substance-P receptor (TACR1, Homo sapiens, UniProt P25103)", "EAPA": "Endothiapepsin (EAPA, Cryphonectria parasitica, UniProt P11838)", "Tmem97": "Sigma intracellular receptor 2 (Tmem97, Rattus norvegicus, UniProt Q5U3Y7)", "Trypanothione synthetase": "Trypanothione synthetase (Trypanosoma cruzi, UniProt Q9GT49)", "HTR2C": "5-hydroxytryptamine receptor 2C (HTR2C, Homo sapiens, UniProt P28335)", "MMP3": "Stromelysin-1 (MMP3, Homo sapiens, UniProt P08254)", "BDKRB2": "B2 bradykinin receptor (BDKRB2, Homo sapiens, UniProt P30411)", "note": "Each line is one published result; the experiments were not run side by side."}
{"Structure (SMILES)": "O=C(c1ccc(Cl)cc1)N(Cc1ccccc1)C1CCCCC1", "target": "TACR1", "observed": "cell-free assay", "concentration": "10 µM", "inhibition": "15.1%"}
{"Structure (SMILES)": "NNC(CCc1ccccc1)c1nnnn1Cc1ccc2c(c1)OCO2 (stereo not shown)", "target": "EAPA", "observed": "enzyme activity", "action": "inhibitor", "concentration": "200 µM", "inhibition": "36.3%"}
{"Structure (SMILES)": "CC1CNc2c(cccc2S(=O)(=O)N[C@@H](CCCNC(=N)N)C(=O)N2CC[C@@H](C)C[C@@H]2C(=O)O)C1 (stereo partly shown)", "target": "Prothrombin (F2, Bos taurus, UniProt P00735)", "observed": "enzyme activity", "action": "inhibitor", "technique": "fluorescence", "concentration": "0.1 µg/mL", "inhibition": "94%"}
{"Structure (SMILES)": "O=C(Nc1ccc(S(=O)(=O)N2CCC(Cl)CC2)cc1)c1ccc([N+](=O)[O-])o1", "target": "TACR1", "observed": "ligand displacement", "technique": "radioligand", "concentration": "10 µM", "inhibition": "3%"}
{"Structure (SMILES)": "COc1cc2c(cc1OC)CN(C(C)CCc1ccc(O)cc1)CC2 (stereo not shown)", "target": "Tmem97", "observed": "ligand displacement", "technique": "radioligand", "concentration": "0.1 µM", "inhibition": "94%"}
{"Structure (SMILES)": "CCCCCC(NN)c1nnnn1Cc1ccc2c(c1)OCO2 (stereo not shown)", "target": "EAPA", "observed": "enzyme activity", "action": "inhibitor", "concentration": "200 µM", "inhibition": "32.8%"}
{"Structure (SMILES)": "CCOC(=O)CN1C(=O)Cc2c([nH]c3ccc(Br)cc23)-c2ccc(Cl)cc21", "target": "Trypanothione synthetase", "observed": "enzyme activity", "action": "inhibitor", "technique": "absorbance", "concentration": "30 µM", "inhibition": "19.1%"}
{"Structure (SMILES)": "NNC(CCc1ccccc1)c1nnnn1CC(=O)NCc1cccs1 (stereo not shown)", "target": "EAPA", "observed": "enzyme activity", "action": "inhibitor", "concentration": "200 µM", "inhibition": "39.1%"}
{"Structure (SMILES)": "CC(C)(C)OC(=O)NCCNC(=O)CN1C(=O)Cc2c([nH]c3ccc(Br)cc23)-c2ccc(Cl)cc21", "target": "Trypanothione synthetase", "observed": "enzyme activity", "action": "inhibitor", "technique": "absorbance", "concentration": "30 µM", "inhibition": "38.5%"}
{"Structure (SMILES)": "CNC(=O)[C@@]12C[C@@H]1[C@@H](n1cnc3c(NC)nc(C#Cc4ccc(Cl)s4)nc31)[C@H](O)[C@@H]2O", "target": "Tmem97", "observed": "ligand displacement", "technique": "radioligand", "concentration": "10 µM", "inhibition": "60 to 70%"}
{"Structure (SMILES)": "O=C(CN1C(=O)Cc2c([nH]c3ccc(Br)cc23)-c2ccc(Cl)cc21)Nc1ncco1", "target": "Trypanothione synthetase", "observed": "enzyme activity", "action": "inhibitor", "technique": "absorbance", "concentration": "30 µM", "inhibition": "6.9%"}
{"Structure (SMILES)": "COc1cc2c3c(c1OC)-c1cc4c(cc1CC3N(C)CC2c1ccccc1)OCO4 (stereo not shown)", "target": "HTR2C", "observed": "ligand displacement", "technique": "radioligand", "concentration": "10 µM", "inhibition": "< 50%"}
{"Structure (SMILES)": "O=C(CN1C(=O)Cc2c([nH]c3ccc(Br)cc23)-c2ccc(Cl)cc21)NCCN1CCCCC1", "target": "Trypanothione synthetase", "observed": "enzyme activity", "action": "inhibitor", "technique": "absorbance", "concentration": "30 µM", "inhibition": "21.4%"}
{"Structure (SMILES)": "O=C(c1ccc(OCCN2CCCCC2)cc1)c1c(-c2ccc(O)cc2)sc2cc(O)ccc12", "target": "Trypanothione synthetase", "observed": "enzyme activity", "action": "inhibitor", "technique": "absorbance", "concentration": "25 µM", "inhibition": "24.5%"}
{"Structure (SMILES)": "FC(F)(F)c1ccc(-c2nnc(-c3cc4c(s3)CCCC4)o2)cn1", "target": "1-deoxy-D-xylulose-5-phosphate synthase (dxs, Deinococcus radiodurans, UniProt Q9RUB5)", "observed": "enzyme activity", "action": "inhibitor", "concentration": "120 µM", "inhibition": "0%"}
{"Structure (SMILES)": "O=C(O)c1ccccn1", "target": "MMP3", "observed": "enzyme activity", "action": "inhibitor", "concentration": "1 mM", "pH": "pH 6", "inhibition": "> 80%"}
{"Structure (SMILES)": "Oc1cccc(Nc2nc(-c3ccc(F)cc3F)cs2)c1", "target": "TACR1", "observed": "cell-free assay", "concentration": "10 µM", "inhibition": "30%"}
{"Structure (SMILES)": "CN1CC(Oc2cnc(C#N)cc2-c2ccn3nc(NC(=O)C4CC4)cc3c2)C1", "target": "MAPK/MAK/MRK overlapping kinase (MOK, Homo sapiens, UniProt Q9UQ07)", "observed": "enzyme activity", "action": "inhibitor", "concentration": "1 µM", "inhibition": "15%"}
{"Structure (SMILES)": "NCCNC(=O)CN1C(=O)Cc2c([nH]c3ccc(Br)cc23)-c2ccc(Cl)cc21", "target": "Trypanothione synthetase", "observed": "enzyme activity", "action": "inhibitor", "technique": "absorbance", "concentration": "30 µM", "inhibition": "26.3%"}
{"Structure (SMILES)": "O=C1N=C(N2CCCCN2)S/C1=C\\c1ccc(F)cc1O", "target": "Melatonin receptor type 1A (MTNR1A, Homo sapiens, UniProt P48039)", "observed": "ligand displacement", "technique": "radioligand", "concentration": "10 µM", "inhibition": "< 10%"}
{"Structure (SMILES)": "NNC(COCc1ccccc1)c1nnnn1CCc1ccc(O)cc1 (stereo not shown)", "target": "EAPA", "observed": "enzyme activity", "action": "inhibitor", "concentration": "200 µM", "inhibition": "91.5%"}
{"Structure (SMILES)": "CCCNc1nc2ccccc2n1Cc1ccc(Cl)cc1", "target": "HTR2C", "observed": "ligand displacement", "technique": "radioligand", "concentration": "10 µM", "inhibition": "80%"}
{"Structure (SMILES)": "O=C(c1ccc(F)cc1)N(Cc1ccccc1)C1CCCCC1", "target": "BDKRB2", "observed": "cell-free assay", "concentration": "10 µM", "inhibition": "-3%"}
{"Structure (SMILES)": "Ic1cccc2cnccc12", "target": "NMNAT1 (Homo sapiens, UniProt Q9HAN9)", "observed": "enzyme activity", "action": "inhibitor", "concentration": "10 µM", "inhibition": "-3%"}
{"Structure (SMILES)": "CN(C)C1CCN(CC#Cc2nn(C3CCCC3)c3nc(NCc4ccccc4)ncc23)C1 (stereo not shown)", "target": "Testis-specific serine/threonine-protein kinase 1 (TSSK1B, Homo sapiens, UniProt Q9BXA7)", "observed": "enzyme activity", "action": "inhibitor", "technique": "FRET", "concentration": "1 µM", "inhibition": "-2%"}
{"Structure (SMILES)": "O=C(O)c1ccc(C(=O)O)nc1", "target": "MMP3", "observed": "enzyme activity", "action": "inhibitor", "concentration": "1 mM", "pH": "pH 6", "inhibition": "> 80%"}
{"Structure (SMILES)": "N#Cc1cc(Cn2c(N3CCCC3)nc3ccccc32)ccc1F", "target": "HTR2C", "observed": "ligand displacement", "technique": "radioligand", "concentration": "10 µM", "inhibition": "14.4%"}
{"Structure (SMILES)": "CC(C)(C)OC(=O)CN1C(=O)Cc2c([nH]c3ccc(Br)cc23)-c2ccc(Cl)cc21", "target": "Trypanothione synthetase", "observed": "enzyme activity", "action": "inhibitor", "technique": "absorbance", "concentration": "30 µM", "inhibition": "10.3%"}
{"Structure (SMILES)": "CCCC(NN)c1nnnn1Cc1ccccc1 (stereo not shown)", "target": "EAPA", "observed": "enzyme activity", "action": "inhibitor", "concentration": "200 µM", "inhibition": "3%"}
{"Structure (SMILES)": "COc1cc(NC(C)=O)c(Cl)cc1C(=O)Nc1nccs1", "target": "BDKRB2", "observed": "cell-free assay", "concentration": "10 µM", "inhibition": "-21.3%"}
{"Structure (SMILES)": "CCN(Cc1ccccc1C(F)(F)F)C(=O)C1CCN(S(=O)(=O)c2ccc3[nH]ncc3c2)CC1", "target": "TACR1", "observed": "ligand displacement", "technique": "radioligand", "concentration": "10 µM", "inhibition": "18%"}
{"Structure (SMILES)": "CN(Cc1ccc(NC(=O)C2=Cc3cc(-c4ccc(OCCCCCF)cc4)ccc3CCC2)cc1)C1CCOCC1", "target": "Tmem97", "observed": "ligand displacement", "technique": "radioligand", "concentration": "10 µM", "inhibition": "7%"}
{"Structure (SMILES)": "O=C(CN1C(=O)Cc2c([nH]c3ccc(Br)cc23)-c2ccc(Cl)cc21)N1CCN(c2ncccn2)CC1", "target": "Trypanothione synthetase", "observed": "enzyme activity", "action": "inhibitor", "technique": "absorbance", "concentration": "30 µM", "inhibition": "40.6%"}
{"Structure (SMILES)": "C=CC1=C(C)C2=Cc3c(C=C)c(C)c4[n]3[Sn]([Cl])([Cl])[n]3c(c(C)c(CCC(=O)O)c3=CC3=NC(=C4)C(C)=C3CCC(=O)O)=CC1=N2", "target": "Trypanothione synthetase", "observed": "enzyme activity", "action": "inhibitor", "technique": "absorbance", "concentration": "25 µM", "inhibition": "18.7%"}
{"Structure (SMILES)": "CCNC(=O)CN1C(=O)Cc2c([nH]c3ccc(Br)cc23)-c2ccc(Cl)cc21", "target": "Trypanothione synthetase", "observed": "enzyme activity", "action": "inhibitor", "technique": "absorbance", "concentration": "30 µM", "inhibition": "41.4%"}
{"Structure (SMILES)": "NNC(COCc1ccccc1)c1nnnn1Cc1ccc2c(c1)OCO2 (stereo not shown)", "target": "EAPA", "observed": "enzyme activity", "action": "inhibitor", "concentration": "200 µM", "inhibition": "48.3%"}
{"Structure (SMILES)": "CNC(=O)c1cc(Oc2ccc(NC(=O)Nc3ccc(Cl)c(C(F)(F)F)c3)cc2)ccn1", "target": "Serine/threonine-protein kinase SIK1 (SIK1, Homo sapiens, UniProt P57059)", "observed": "enzyme activity", "action": "inhibitor", "concentration": "10 µM", "inhibition": "3%"}
